According to ChEMBL document CHEMBL1143124, “Synthesis and structure-activity relationships of 16-ene-22-thia-1alpha,25-dihydroxy-26,27-dimethyl-19-norvitamin D3 analogs having side chains of different sizes” (Bioorg Med Chem, 2008):

Experiments:
Osteoclast = experiment: Increase in osteoclast formation in mouse primary osteoclast cocultured cells; type: functional, cell-based
Summary of the method: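 Tibial marrow cells (1.5×10^5/well) from 5–8-wk male ddY mice were cocultured with primary calvarial cells (3×10^3/well) from newborn ddY mice. Culture was 7 days in α-MEM with 10% FBS and compound at 10^-8 to 10^-12 M, with medium renewed on day 3. Cells were formaldehyde-fixed and TRAP-stained, and TRAP-positive cells with ≥3 nuclei counted microscopically as osteoclasts.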

[1] = biological target: T1, Vitamin D3 receptor (Rattus norvegicus) (UniProt P13053); experiment: Displacement of [3H]1-alpha,25-(OH)2D3 from rat recombinant VDR ligand-binding domain relative to 1-alpha,25-(OH)2D3
T1 sequence (whole entry): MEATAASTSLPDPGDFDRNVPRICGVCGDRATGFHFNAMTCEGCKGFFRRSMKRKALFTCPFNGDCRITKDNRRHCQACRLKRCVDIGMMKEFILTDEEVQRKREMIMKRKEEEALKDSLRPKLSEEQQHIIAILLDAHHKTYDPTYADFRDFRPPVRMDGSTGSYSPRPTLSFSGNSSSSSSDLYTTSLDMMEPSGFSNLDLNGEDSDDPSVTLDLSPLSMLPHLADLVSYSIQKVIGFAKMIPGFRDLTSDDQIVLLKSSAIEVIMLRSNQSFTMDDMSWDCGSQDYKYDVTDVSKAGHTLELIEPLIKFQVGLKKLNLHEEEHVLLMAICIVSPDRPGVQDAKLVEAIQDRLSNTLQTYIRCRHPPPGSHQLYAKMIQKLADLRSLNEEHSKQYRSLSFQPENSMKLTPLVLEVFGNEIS
Summary of the method: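 His-tagged rat VDR LBD (aa 115–423) was expressed in E. coli and the sonicated lysate diluted ~1000-fold in 50 mM Tris pH 7.5 (100 mM KCl, 5 mM DTT, 0.5% CHAPS, 100 µg/ml BSA). It was incubated with [3H]-1α,25-(OH)2D3 (~5000 dpm) at 4 °C for 18 h. Free ligand was removed with dextran-coated charcoal (30 min, 4 °C) and centrifugation, and the supernatant counted. At least two runs, in duplicate.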

[2] = biological target: Vitamin D3 receptor (Homo sapiens) (UniProt P11473); experiment: Activity at human VDR assessed as transcriptional activation in COS cells after 24 hrs by luciferase reporter gene assay relative to 1-alpha,25-(OH)2D3

Activity [1] [%]	Activity [2] [%]	Compound	Activity (Osteoclast)
100	2000	CCC(O)(CC)CCCS[C@@H](C)C1=CCC2/C(=C/C=C3C[C@@H](O)C[C@H](O)C3)CCC[C@]12C (stereo not given in full)	Dose-dependent effect
8	20	CCC(O)(CC)CCCS[C@H](C)C1=CCC2/C(=C/C=C3C[C@@H](O)C[C@H](O)C3)CCC[C@]12C (stereo not given in full)	Dose-dependent effect

Continued, compound first:

Compound	Activity [1] [%]	Activity [2] [%]	Activity (Osteoclast)
CCC(O)(CC)CS[C@@H](C)C1=CCC2/C(=C/C=C3C[C@@H](O)C[C@H](O)C3)CCC[C@]12C (stereo not given in full)	60	104	Dose-dependent effect
CCC(O)(CC)CCS[C@H](C)C1=CCC2/C(=C/C=C3C[C@@H](O)C[C@H](O)C3)CCC[C@]12C (stereo not given in full)	4	27	Dose-dependent effect
CCC(O)(CC)CCCCS[C@@H](C)C1=CCC2/C(=C/C=C3C[C@@H](O)C[C@H](O)C3)CCC[C@]12C (stereo not given in full)	–	1	–
CCC(O)(CC)CCS[C@@H](C)C1=CCC2/C(=C/C=C3C[C@@H](O)C[C@H](O)C3)CCC[C@]12C (stereo not given in full)	100	2000	Dose-dependent effect
CCC(O)(CC)CCCCCS[C@@H](C)C1=CCC2/C(=C/C=C3C[C@@H](O)C[C@H](O)C3)CCC[C@]12C (stereo not given in full)	–	2	–
CCC(O)(CC)CS[C@H](C)C1=CCC2/C(=C/C=C3C[C@@H](O)C[C@H](O)C3)CCC[C@]12C (stereo not given in full)	6	9	Dose-dependent effect
